Measurements as given in the RNAGym collection of RNA variant scans (doi:10.1038/nmeth.2970).

B1: NELF-E aptamer (parent)
chain: CCCAACGACUGCCGAGCGAGAUUACGCUUGAGCGCCCCACUGAGGAUGCCCACGGGCGAUUGGGGCACGG

Variants of: B1
Experiment: HiTS-RAP
Conditions: with NELF-E (Drosophila)
Method in brief: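 Aptamer DNA templates bearing a T7 promoter and a ter site were sequenced on an Illumina GAIIx flowcell. T7 RNA polymerase then transcribed them in situ, and GST-Tus halted transcription over 30 minutes at 37°C. After a 30-minute room-temperature equilibration with NELF-E-mOrange at 0.064 to 1000 nM in HEPES binding buffer, clusters were imaged, using only the first binding curve. Intensities normalised to sequencing intensity were averaged per sequence and fitted with weighted Hill fits to give Kd, retaining only fits whose variance stayed under 1,000,000.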

Variant	Kd
CCCAACGACUGCCUAGCGAGAUUACGCGUGAGCGCCCCACUGAGGAUGCCCACGGGCGAUUGGGGCACGG	9.45 nM
CCCAACGACUGCCUAGCGAGAUUACGCUAGAGCGCCCCACUGAGGAUGCCCACGGGCGAUUGGGGCACGG	5.7 nM
CCCAACGACUGCCUAGCGAGAUUACGCUCGAGCGCCCCACUGAGGAUGCCCACGGGCGAUUGGGGCACGG	7.48 nM
CCCAACGACUGCCUAGCGAGAUUACGCUGGAGCGCCCCACUGAGGAUGCCCACGGGCGAUUGGGGCACGG	6.2 nM
CCCAACGACUGCCUAGCGAGAUUACGCUUGAGCGCCCCACAGAGGAUGCCCACGGGCGAUUGGGGCACGG	51.7 nM
CCCAACGACUGCCUAGCGAGAUUACGCUUGAGCGCCCCACGGAGGAUGCCCACGGGCGAUUGGGGCACGG	6.33 nM
CCCAACGACUGCCUAGCGAGAUUACGCUUGAGCGCCCCACUGAGGAAGCCCACGGGCGAUUGGGGCACGG	9.21 nM
CCCAACGACUGCCUAGCGAGAUUACGCUUGAGCGCCCCACUGAGGAUGCCCACGGGCGAUAGGGGCACGG	36 nM
CCCAACGACUGCCUAGCGAGAUUACGCUUGAGCGCCCCACUGAGGAUGCCCACGGGCGAUCGGGGCACGG	86.8 nM
CCCAACGACUGCCGCGCGAGAUUACGCUUGAGCGCCCCACUGAGGAUGCCCACGGGCGAUUGGGGCACGG	4 nM
CCCAACGACUGCCGGGCGAGAUUACGCUUGAGCGCCCCACUGAGGAUGCCCACGGGCGAUUGGGGCACGG	4.77 nM
CCCAACGACUGCCGGGCGGGAUUACGCUUGAGCGCCCCACUGAGGAUGCCCACGGGCGAUUGGGGCACGG	6.95 nM
CCCAACGACUGCCGGGCGAGGUUACGCUUGAGCGCCCCACUGAGGAUGCCCACGGGCGAUUGGGGCACGG	5.12 nM
CCCAACGACUGCCGGGCGAGAUUGCGCUUGAGCGCCCCACUGAGGAUGCCCACGGGCGAUUGGGGCACGG	6.12 nM
CCCAACGACUGCCGGGGGAGAUUACGCUUGAGCGCCCCACUGAGGAUGCCCACGGGCGAUUGGGGCACGG	5.93 nM
CCCAACGACUGCCGGACGAGAUUACGCUUGAGCGCCCCACUGAGGAUGCCCACGGGCGAUUGGGGCACGG	8.29 nM
CCCAACGACUGCCGGUCGAGAUUACGCUUGAGCGCCCCACUGAGGAUGCCCACGGGCGAUUGGGGCACGG	5.48 nM
CCCAACGACUGCCGGGCGAGAGUACGCUUGAGCGCCCCACUGAGGAUGCCCACGGGCGAUUGGGGCACGG	5.78 nM
CCCAACGACUGCCGGGCGAGAUGACGCUUGAGCGCCCCACUGAGGAUGCCCACGGGCGAUUGGGGCACGG	5.24 nM
CCCAACGACUGCCGGGCGAGAUUACGCUGGAGCGCCCCACUGAGGAUGCCCACGGGCGAUUGGGGCACGG	5.98 nM
CCCAACGACUGCCGGGCGAGAUUACGCUUGAGCGCCCCACGGAGGAUGCCCACGGGCGAUUGGGGCACGG	5.7 nM
CCCAACGACUGCCGUGCGAGAUUACGCUUGAGCGCCCCACUGAGGAUGCCCACGGGCGAUUGGGGCACGG	5.65 nM
CCCAACGACUGCCGUGCGGGAUUACGCUUGAGCGCCCCACUGAGGAUGCCCACGGGCGAUUGGGGCACGG	9.2 nM
CCCAACGACUGCCGUGCGAGAUUGCGCUUGAGCGCCCCACUGAGGAUGCCCACGGGCGAUUGGGGCACGG	6.86 nM
CCCAACGACUGCCGUGCGAGAUUACGCUUGAGCGCCCCACUGAGGAUGCCCACGGGCGAUUGGGGCGCGG	4.18 nM
CCCAACGACUGCCGUGGGAGAUUACGCUUGAGCGCCCCACUGAGGAUGCCCACGGGCGAUUGGGGCACGG	7.12 nM

Variant	Kd
CCCAACGACUGCCGUGCGAGAUUACGCUUGAGCGCCCCACUGAGGAUGCCCACGGGUGAUUGGGGCACGG	14.3 nM
CCCAACGACUGCCGUUCGAGAUUACGCUUGAGCGCCCCACUGAGGAUGCCCACGGGCGAUUGGGGCACGG	8.03 nM
CCCAACGACUGCCGUGCGAUAUUACGCUUGAGCGCCCCACUGAGGAUGCCCACGGGCGAUUGGGGCACGG	7.81 nM
CCCAACGACUGCCGUGCGAGAUUACGCUUGAGCACCCCACUGAGGAUGCCCACGGGCGAUUGGGGCACGG	11.8 nM
CCCAACGACUGCCGUGCGAGAGUACGCUUGAGCGCCCCACUGAGGAUGCCCACGGGCGAUUGGGGCACGG	6.74 nM
CCCAACGACUGCCGUGCGAGAUGACGCUUGAGCGCCCCACUGAGGAUGCCCACGGGCGAUUGGGGCACGG	5.84 nM
CCCAACGACUGCCGUGCGAGAUUACGCUAGAGCGCCCCACUGAGGAUGCCCACGGGCGAUUGGGGCACGG	5.96 nM
CCCAACGACUGCCGUGCGAGAUUACGCUGGAGCGCCCCACUGAGGAUGCCCACGGGCGAUUGGGGCACGG	6.83 nM
CCCAACGACUGCCGUGCGAGAUUACGCUUGAGCGCCCCACCGAGGAUGCCCACGGGCGAUUGGGGCACGG	82.7 nM
CCCAACGACUGCCGUGCGAGAUUACGCUUGAGCGCCCCACGGAGGAUGCCCACGGGCGAUUGGGGCACGG	6.49 nM
CCCAACGACUGCCGUGCGAGAUUACGCUUGAGCGCCCCACUGAGGAUGCCCACGGGCGACUGGGGCACGG	10.7 nM
CCCAACGACUGCCGAACGAGAUUACGCUUGAGCGCCCCACUGAGGAUGCCCACGGGCGAUUGGGGCACGG	5.27 nM
CCCAACGACUGCCGAACGAGAUUGCGCUUGAGCGCCCCACUGAGGAUGCCCACGGGCGAUUGGGGCACGG	6.88 nM
CCCAACGACUGCCGAAGGAGAUUACGCUUGAGCGCCCCACUGAGGAUGCCCACGGGCGAUUGGGGCACGG	6.2 nM
CCCAACGACUGCCGAACGAUAUUACGCUUGAGCGCCCCACUGAGGAUGCCCACGGGCGAUUGGGGCACGG	7.98 nM
CCCAACGACUGCCGAACGAGAGUACGCUUGAGCGCCCCACUGAGGAUGCCCACGGGCGAUUGGGGCACGG	6.17 nM
CCCAACGACUGCCGAACGAGAUGACGCUUGAGCGCCCCACUGAGGAUGCCCACGGGCGAUUGGGGCACGG	6.04 nM
CCCAACGACUGCCGAACGAGAUUACGCUGGAGCGCCCCACUGAGGAUGCCCACGGGCGAUUGGGGCACGG	5.1 nM
CCCAACGACUGCCGAACGAGAUUACGCUUGAGCGCCCCACGGAGGAUGCCCACGGGCGAUUGGGGCACGG	6.55 nM
CCCAACGACUGCCGACCGAGAUUACGCUUGAGCGCCCCACUGAGGAUGCCCACGGGCGAUUGGGGCACGG	4.81 nM
CCCAACGACUGCCGAUCGAGAUUACGCUUGAGCGCCCCACUGAGGAUGCCCACGGGCGAUUGGGGCACGG	5.88 nM
CCCAACGACUGCCGAUCGGGAUUACGCUUGAGCGCCCCACUGAGGAUGCCCACGGGCGAUUGGGGCACGG	6.97 nM
CCCAACGACUGCCGAUCGUGAUUACGCUUGAGCGCCCCACUGAGGAUGCCCACGGGCGAUUGGGGCACGG	5.21 nM
CCCAACGACUGCCGAUCGAGGUUACGCUUGAGCGCCCCACUGAGGAUGCCCACGGGCGAUUGGGGCACGG	5.22 nM
CCCAACGACUGCCGAUCGAGUUUACGCUUGAGCGCCCCACUGAGGAUGCCCACGGGCGAUUGGGGCACGG	6.82 nM
CCCAACGACUGCCGAUCGAGAUUGCGCUUGAGCGCCCCACUGAGGAUGCCCACGGGCGAUUGGGGCACGG	7.15 nM

Variant	Kd
CCCAACGACUGCCGAUCGAGAUUACGCUUGGGCGCCCCACUGAGGAUGCCCACGGGCGAUUGGGGCACGG	8.32 nM
CCCAACGACUGCCGAUCGAGAUUACGCUUGUGCGCCCCACUGAGGAUGCCCACGGGCGAUUGGGGCACGG	6.75 nM
CCCAACGACUGCCGAUCGAGAUUACGCUUGAGCGCCCCGCUGAGGAUGCCCACGGGCGAUUGGGGCACGG	8.49 nM
CCCAACGACUGCCGAUCGAGAUUACGCUUGAGCGCCCCUCUGAGGAUGCCCACGGGCGAUUGGGGCACGG	23.5 nM
CCCAACGACUGCCGAUCGAGAUUACGCUUGAGCGCCCCACUGAGGAUGCCCGCGGGCGAUUGGGGCACGG	4.81 nM
CCCAACGACUGCCGAUCGAGAUUACGCUUGAGCGCCCCACUGAGGAUGCCCUCGGGCGAUUGGGGCACGG	19.7 nM
CCCAACGACUGCCGAUCGAGAUUACGCUUGAGCGCCCCACUGAGGAUGCCCACGGGCGAUUGGGGCGCGG	5.58 nM
CCCAACGACUGCCGAUCGAGAUUACGCUUGAGCGCCCCACUGAGGAUGCCCACGGGCGAUUGGGGCUCGG	10.1 nM
CCCAACGACUGCCGAUGGAGAUUACGCUUGAGCGCCCCACUGAGGAUGCCCACGGGCGAUUGGGGCACGG	5.95 nM
CCCAACGACUGCCGAUUGAGAUUACGCUUGAGCGCCCCACUGAGGAUGCCCACGGGCGAUUGGGGCACGG	6.11 nM
CCCAACGACUGCCGAUCGAGAUUAGGCUUGAGCGCCCCACUGAGGAUGCCCACGGGCGAUUGGGGCACGG	7.48 nM
CCCAACGACUGCCGAUCGAGAUUACGCUUGAGCGCCUCACUGAGGAUGCCCACGGGCGAUUGGGGCACGG	21.9 nM
CCCAACGACUGCCGAUCGAGAUUACGCUUGAGCGCCCCACUGAGGAUGCCCACGGGUGAUUGGGGCACGG	8.22 nM
CCCAACGACUGCCGAUCGAGAUUACGCUUGAGCGCCCCACUGAGGAUGCCCACGGGCGAUUGGGGUACGG	5.92 nM
CCCAACGACUGCCGAUCAAGAUUACGCUUGAGCGCCCCACUGAGGAUGCCCACGGGCGAUUGGGGCACGG	7.17 nM
CCCAACGACUGCCGAUCGAUAUUACGCUUGAGCGCCCCACUGAGGAUGCCCACGGGCGAUUGGGGCACGG	7.39 nM
CCCAACGACUGCCGAUCGAGAUUACACUUGAGCGCCCCACUGAGGAUGCCCACGGGCGAUUGGGGCACGG	4.92 nM
CCCAACGACUGCCGAUCGAGAUUACUCUUGAGCGCCCCACUGAGGAUGCCCACGGGCGAUUGGGGCACGG	7.33 nM
CCCAACGACUGCCGAUCGAGAUUACGCUUAAGCGCCCCACUGAGGAUGCCCACGGGCGAUUGGGGCACGG	4.95 nM
CCCAACGACUGCCGAUCGAGAUUACGCUUGAGCACCCCACUGAGGAUGCCCACGGGCGAUUGGGGCACGG	9.22 nM
CCCAACGACUGCCGAUCGAGAUUACGCUUGAGCGCCCCACUAAGGAUGCCCACGGGCGAUUGGGGCACGG	36.6 nM
CCCAACGACUGCCGAUCGAGAUUACGCUUGAGCGCCCCACUGAGGAUGCCCACAGGCGAUUGGGGCACGG	16.2 nM
CCCAACGACUGCCGAUCGAGAUUACGCUUGAGCGCCCCACUGAGGAUGCCCACGAGCGAUUGGGGCACGG	7.53 nM
CCCAACGACUGCCGAUCGAGAUUACGCUUGAGCGCCCCACUGAGGAUGCCCACGUGCGAUUGGGGCACGG	8.69 nM
CCCAACGACUGCCGAUCGAGAUUACGCUUGAGCGCCCCACUGAGGAUGCCCACGGACGAUUGGGGCACGG	13.2 nM
